Most compounds without a hit are left out; they make up all but 1.8% or so of the library.
LMPTP inh: LMPTP phosphatase inhibitors, primary screen, biochemical, fluorescence intensity, uHTS. recombinant LMPTP-A, OMFP fluorogenic substrate. AID 651560, 2012. actives 0.22% (n = 360,000). inhibition, % at 20 µM;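 active = compounds that cut the enzyme signal by at least half of the control window in the single-dose screen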;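 note: plate controls were DMSO wells with enzyme plus substrate for no effect and substrate without enzyme for full effect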
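Buffer or medium: Bis-Tris pH 6.0, DTT, detergent; Assay system: LMPTP-A enzyme; Quantity: 0.625 nM enzyme; Detection: endpoint fluorescence intensity; Times: 50 min dark incubation at room temperature; Controls: substrate-only low control, DMSO enzyme-plus-substrate high control; Doses: single 20 µM dose; Read-out: percent inhibition versus substrate-only and uninhibited controls; Reagent: 400 µM OMFP.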
STEP inh: STEP phosphatase inhibitors, primary screen, biochemical, fluorescence intensity, uHTS; recombinant STEP, OMFP fluorogenic substrate; inhibition, % at 20 µM; actives 0.25% (n = 360,000);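 active = inhibition at 20 µM, scaled per plate between control wells, above about 37%, limit read from the data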;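 note: 0% = DMSO with enzyme and substrate and 100% = substrate only without enzyme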
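Assay system: isolated STEP enzyme / Timing: 20 min at room temperature, dark / Doses: 20 µM, 1% DMSO / Technique: fluorescence intensity, excitation 480 nm, emission 540 nm / Reagent: fluorogenic phosphatase substrate OMFP at 25 µM final / Measure: percent inhibition scaled to no-enzyme and uninhibited-enzyme controls, plate-pattern corrected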
DNMT1 block: human DNMT1 methyltransferase inhibitors, primary screen, biochemical, molecular beacon, fluorescence, HinP1I cleavage, uHTS | inhibition (reported as % activation of signal), % at 10 µM | AID 588458, 2011 | actives 0.83% (n = 360,000) | DNA (cytosine-5)-methyltransferase 1 (Homo sapiens), P26358; in the data active = inhibition above about 50%
Scp-1 inhibitor: Scp-1 phosphatase inhibitors, primary screen, biochemical, colorimetric, uHTS | Recombinant Scp1, phosphopeptide, malachite green phosphate absorbance | inhibition, % at 20 µM | Carboxy-terminal domain RNA polymerase II polypeptide A small phosphatase 1 (Homo … | actives 0.88% (n = 340,000);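 active = inhibition above about 50% at 20 µM, limit read from the data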;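 note: plate controls were DMSO wells with enzyme for no effect and wells lacking enzyme for full effect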
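Test system: SCP-1 catalytic domain; Buffer or medium: Acidic Tris acetate buffer with magnesium and detergent; Also added: Phosphorylated 17-residue peptide substrate; Compound: single 20 µM dose, 1% DMSO; Schedule: enzyme reaction 45 min at room temperature, colour 5 min, stabilisation 30 min; Signal: Phosphate-binding colour reagent, absorbance read at 630 nm.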
HKDC1 inh: HKDC1 hexokinase inhibitors, primary screen, biochemical, fluorescence, uHTS | Q2TB90 | recombinant HKDC1, G6PDH/diaphorase resazurin coupled fluorescence | inhibition, % at 20 µM | actives 0.16% (n = 340,000);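 active = inhibition above about 35% when tested at 20 µM, limit read from the data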;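 note: plate controls were DMSO wells with enzyme for no effect and DMSO wells lacking enzyme for full effect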
Target sequence (Q2TB90 whole entry, looked up): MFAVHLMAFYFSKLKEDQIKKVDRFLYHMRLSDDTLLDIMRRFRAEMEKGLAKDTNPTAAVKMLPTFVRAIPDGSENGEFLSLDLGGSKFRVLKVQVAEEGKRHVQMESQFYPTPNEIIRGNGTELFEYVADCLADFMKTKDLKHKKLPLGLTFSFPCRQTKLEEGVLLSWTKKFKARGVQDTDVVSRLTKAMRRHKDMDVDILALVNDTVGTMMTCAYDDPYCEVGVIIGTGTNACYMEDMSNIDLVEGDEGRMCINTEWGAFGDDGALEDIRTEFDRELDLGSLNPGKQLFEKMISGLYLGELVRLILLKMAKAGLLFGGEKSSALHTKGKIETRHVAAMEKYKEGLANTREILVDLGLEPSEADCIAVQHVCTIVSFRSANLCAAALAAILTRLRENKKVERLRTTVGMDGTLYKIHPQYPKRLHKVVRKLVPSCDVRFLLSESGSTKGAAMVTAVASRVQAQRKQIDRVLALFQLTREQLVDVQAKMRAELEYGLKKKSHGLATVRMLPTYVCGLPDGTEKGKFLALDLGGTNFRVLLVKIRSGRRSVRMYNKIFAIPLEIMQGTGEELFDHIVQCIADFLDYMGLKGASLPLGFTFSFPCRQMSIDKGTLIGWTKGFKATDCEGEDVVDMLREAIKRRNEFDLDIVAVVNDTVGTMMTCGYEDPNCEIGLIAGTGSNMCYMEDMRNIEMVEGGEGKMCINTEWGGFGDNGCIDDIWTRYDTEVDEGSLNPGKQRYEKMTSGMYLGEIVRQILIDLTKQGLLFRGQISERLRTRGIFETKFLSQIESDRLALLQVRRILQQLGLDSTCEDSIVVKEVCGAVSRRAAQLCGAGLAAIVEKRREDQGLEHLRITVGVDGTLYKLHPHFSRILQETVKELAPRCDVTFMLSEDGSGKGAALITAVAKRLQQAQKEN
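Assay system: recombinant HKDC1 hexokinase; detection: coupled resazurin fluorescence, excitation 525 nm, emission 613 nm; benchmarks: DMSO-plus-enzyme-mix negative control, buffer-substituted positive control; compound dosing: single 20 µM dose; schedule: 90 min at room temperature in dark; also added: glucose plus 1 mM ATP as hexokinase substrates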
SUMO1 PPI mod: modulators of SUMO1 protein-protein interactions, primary screen, biochemical, uHTS; actives 0.33% (n = 360,000); SUMO1 binding to a labelled peptide, TR-FRET, 1 h; inhibition, % at 20 µM; AID 602429, 2012; in the data active = inhibition above about 37%
Scp-1 conf: Scp-1 phosphatase inhibitors, retest, confirmation, biochemical, colorimetric, single concentration; inhibition, % at 20 µM; recombinant SCP-1 catalytic domain, phosphate release, malachite green absorbance; shares compounds with Scp-1 inhibitor; actives 61% (n = 2,500); AID 540281, 2011;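 note: plate controls were DMSO with enzyme for no effect and buffer wells lacking enzyme for full effect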
MG interference: colorimetric readout interference by compounds, confirmation, artefact control for Scp-1 inhibitor project, biochemical, single concentration; shares compounds with Scp-1 inhibitor; Colorimetric interference counterscreen, malachite green absorbance 630 nm; apparent inhibition (interference), % at 20 µM; 2,500 tested, under 10 active; AID 540313, 2011;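 note: compounds added after enzyme reaction finished so only phosphate colour detection is probed; plate controls were DMSO wells with completed Scp-1 reaction for no effect and substrate wells lacking enzyme for full effect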
Scp-1 Tm shift: Scp-1 binding by thermal shift, confirmation, orthogonal assay for Scp-1 inhibitor project, biophysical, differential scanning fluorimetry; thermal shift relative to vanadate control, % at 40 µM; AID 540329, 2011; actives 25% (n = 1,500); shares compounds with Scp-1 inhibitor; Recombinant SCP1, Sypro Orange thermal shift Tm;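 active = substances whose mean melting-temperature shift, as a percentage of the reference inhibitor's shift, reaches about 5.3%, limit read from the data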;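 note: 0% = Tm of DMSO wells and 100% = Tm with sodium orthovanadate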
DNMT1 confirm: DNMT1 methyltransferase inhibitor retest, confirmation, biochemical, molecular beacon, fluorescence, single concentration; shares compounds with DNMT1 block; DNMT1 molecular beacon HinP1I cleavage; inhibition, % at 10 µM; actives 8% (n = 2,300); AID 602385, 2012;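 active = average inhibition of at least 30% in the single-concentration confirmation test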
DNMT1 interf: shows spectral interference in the DNMT1 beacon assay | shares compounds with DNMT1 block | DNMT1 molecular beacon spectral interference counterscreen, fluorescence 485/520 | activation (fluorescence interference), % at 10 µM | actives 1% (n = 2,300);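 active = activation of at least 30% at 10 µM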;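 note: DNMT1 catalytic domain with a HinP1I cleavage step and a FAM/dabcyl DNA beacon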
Numbers without * were called inactive; · = not tested or not shown.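 Rule for the calls, unless noted: active = inhibition of at least 30% at 20 µM; inactive = the rest.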

SMILES | LMPTP inh | STEP inh | DNMT1 block | Scp-1 inhibitor | HKDC1 inh | SUMO1 PPI mod | Scp-1 conf | MG interference | Scp-1 Tm shift | DNMT1 confirm | DNMT1 interf
Cc1ccc(/C=c2\sc3nc(-c4ccccc4Br)nn3c2=O)o1 | 35 | 11 | 104* | 92* | 9 | 24 | 61* | -21 | 9.2* | 4 | 2
CCC(C)C(NS(=O)(=O)c1ccc(C)cc1)C(=O)Oc1ccc2c3c(c(=O)oc2c1)CCC3 (centres undefined) | 3 | 6 | -7 | -20 | -2 | 3 | · | · | · | · | ·
CC(C)C[C@H]1CN(CCCC[C@H]2CNC(=O)C(=O)N2Cc2ccccc2)C(=O)C(=O)N1CCC1CCCCC1 | -2 | · | · | · | · | 4 | · | · | · | · | ·
Cc1ccc(NC2=C/C(=N/S(=O)(=O)c3cccs3)c3ccccc3C2=O)cc1 | 4 | 10 | -9 | -7 | 7 | -5 | · | · | · | · | ·
COC(=O)c1cc(NC(=O)Cc2cccs2)cc(C(=O)OC)c1 | 48 | 21 | 58* | 76* | 0 | 3 | 65* | -18 | 6.3* | 7 | -2
CC1(C(=O)NCc2ccc(Cl)cc2)CCN1C(=O)c1cccc(F)c1 (centres undefined) | -1 | -2 | 1 | · | · | -3 | · | · | · | · | ·
ON=Cc1cccn1-c1ccccc1 | 0 | -2 | -1 | -4 | -2 | -6 | · | · | · | · | ·
O=C(COC(=O)c1c2c(nc3ccccc13)/C(=C\c1ccco1)CC2)NC1CCCC1 | 65* | 18 | 97* | 91* | 14 | 42* | 61* | -14 | 15* | 20 | -2
O=C(Cc1ccc(S(=O)(=O)N2CCOCC2)s1)Nc1nc2c(s1)CCCC2 | 15 | 21 | 89* | 64* | 14 | 22 | 74* | -4 | 11* | 10 | 2
NC(=N\N=Cc1ccco1)/C(N)=N/N=Cc1ccco1 | 36 | 7 | 55* | 62* | -7 | 2 | 39* | -11 | 1 | 4 | 4
Cn1cnc(S(=O)(=O)N2CCCCC2c2cc(C(=O)NCc3ccc(Cl)c(Cl)c3)no2)c1 (centres undefined) | 0 | -2 | -5 | · | · | 3 | · | · | · | · | ·
CN(CC(=O)Nc1ccc(F)cc1)C(=O)c1cc(-c2ccco2)nc2ccccc12 | 28 | 3 | 84* | 70* | -2 | 3 | 62* | -13 | 8.9* | 9 | 4
Cc1c(C(=O)NCCN2CCOC2=O)oc2c(F)cccc12 | -1 | -2 | 0 | 1 | -2 | 2 | -19 | -16 | · | · | ·
COc1ccc2cc(C(=O)NCc3ccco3)c(=O)oc2c1 | -2 | -2 | 4 | -8 | -3 | -16 | · | · | · | · | ·
O=C(CSc1n[nH]c(-c2ccccc2)n1)NC(=O)NCc1ccco1 | 17 | 6 | 65* | 68* | 1 | 14 | 55* | -11 | 1 | 2 | 1
COC(=O)C[C@H]1CC[C@H](NC(=O)Nc2ccccc2OC)[C@@H](CO)O1 | -2 | · | · | · | · | -2 | · | · | · | · | ·
Cc1c(C(=O)O)cccc1-c1ccc(/C=N/n2cnnc2)o1 | 1 | 27 | 58* | 67* | -5 | -6 | 37* | -15 | -18 | 7 | 0
Cc1nnn(-c2nonc2N)c1C(=O)N/N=C/c1ccccc1O | 36 | 11 | 79* | 51* | -7 | 3 | 64* | -12 | -4 | 12 | -1
O=C(N/N=C\C=C\c1ccco1)c1cc(-c2ccc3ccccc3c2)n[nH]1 | 15 | 4 | 68* | 70* | -1 | 16 | 42* | -14 | 13* | 5 | 30
COc1cc(NC(=O)c2ccccc2)c(OC)cc1NC(=O)Cc1cccs1 | 24 | 2 | 73* | 71* | 19 | 6 | 66* | -16 | 8.0* | 4 | -7
Cc1ccc(-c2nc3s/c(=C\c4ccco4)c(=O)n3n2)cc1 | 4 | 5 | 79* | 67* | -14 | 4 | 49* | -7 | 5 | 5 | -1
CCOC(=O)C1=C(COC(=O)/C=C/c2ccco2)NC(=O)NC1C (centres undefined) | 7 | 31 | 72* | 66* | 4 | 12 | 55* | -6 | -7 | 7 | -3
COc1ccccc1N1C(=O)N(CC(=O)C(C)(C)C)c2ccccc2S1(=O)=O | -1 | 2 | 3 | -13 | -5 | 10 | · | · | · | · | ·
Cc1nc2c3cc(F)ccc3n(Cc3ccccc3F)c2s1 | 2 | 1 | -4 | 7 | -3 | -1 | · | · | · | · | ·
CC[N+](CC)(CC)CCCCOc1ccc2c(c1)C(=O)c1cc(OCCCC[N+](CC)(CC)CC)ccc1-2 | 7 | 1 | 50* | 99* | 7 | -47 | 10 | 2 | · | 13 | -2
O=C(NCCN1CCOCC1)c1cccc2c1C(=O)c1ccc(N3CCCC3)cc1S2(=O)=O | 4 | 0 | 2 | 5 | 0 | -50 | · | · | · | · | ·
CC1(c2nnnn2-c2ccc3c(c2)OCCO3)CCC(=O)N1CCc1c[nH]c2ccccc12 (centres undefined) | -1 | · | · | · | · | 3 | · | · | · | · | ·
Cc1cccc(C)c1NC(=S)NCCCN1CCCC1=O | -1 | 0 | 8 | -1 | -6 | 1 | -10 | -10 | · | · | ·
CCNc1oc(-c2ccccc2F)nc1S(=O)(=O)c1ccccc1 | 0 | -1 | 2 | -7 | -1 | 2 | · | · | · | · | ·
